# Screens as filed in PubChem.
# Shown are actives, neighbours in structure and some others; about 1.9% of the full set was active somewhere.
# SR-BI HDL uptake – blocks mouse SR-BI lipid uptake from DiI-HDL. Q61009. ldlA[mSR-BI] CHO cells, DiI-HDL uptake fluorescence, 3 h. inhibition, % at 12.5 µM. hit rate 0.96% among 320,000. AID 488896;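 active = mean replicate inhibition of at least 70% and a set share of replicates each scoring 70 or more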
# Target sequence (Q61009 whole entry, looked up): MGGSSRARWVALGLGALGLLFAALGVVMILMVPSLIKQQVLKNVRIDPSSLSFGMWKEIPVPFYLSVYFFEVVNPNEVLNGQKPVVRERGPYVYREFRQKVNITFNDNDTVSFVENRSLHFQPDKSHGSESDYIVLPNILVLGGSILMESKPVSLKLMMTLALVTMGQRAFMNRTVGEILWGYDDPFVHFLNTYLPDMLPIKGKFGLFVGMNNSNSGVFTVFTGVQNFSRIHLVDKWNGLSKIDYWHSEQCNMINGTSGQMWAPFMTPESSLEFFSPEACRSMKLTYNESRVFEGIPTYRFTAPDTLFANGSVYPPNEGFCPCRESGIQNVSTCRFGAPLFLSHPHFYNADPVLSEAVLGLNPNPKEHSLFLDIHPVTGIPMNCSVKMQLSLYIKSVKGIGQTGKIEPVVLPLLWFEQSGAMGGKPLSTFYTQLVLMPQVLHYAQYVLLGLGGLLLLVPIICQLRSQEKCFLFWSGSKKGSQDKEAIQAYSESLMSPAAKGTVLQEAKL
# SR-BI uptake up – activators of SR-BI mediated HDL lipid uptake; CHO ldlA[mSR-BI] cells, DiI-HDL uptake fluorescence, 3 h; 100 = double the neutral-control signal; activation, % at 12.5 µM; hit rate 0.096% among 320,000;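 active = mean replicate activation of at least 60% and every replicate at or above 60%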
#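 System: LDL receptor-deficient CHO ldlA cells overexpressing murine SR-BI | Timing: 3 h uptake period with compound, 37 °C | Medium: HEPES-buffered (25 mM, pH 7.4) F12 plus 0.5% BSA | Dosing: Single-point compound dose | Signal: Bottom-read fluorescence, 550/595 nm | Read-out: Retained DiI signal reflecting DiI-HDL uptake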
# UBC13 polyUb – inhibitors of human UBC13 polyubiquitin chain formation. P61088. TR-FRET. inhibition, % at 20 µM. hit rate 0.47% among 330,000. AID 485273; in the data active = inhibition above about 45%, passing the limit was not always enough
# Neddyl block – blocks human cullin neddylation. hit rate 0.58% among 360,000. P61081+Q13564. inhibition, % at 25 µM. TR-FRET cullin neddylation, biochemical; in the data active = inhibition above about 36%
# Neddyl inh conf – cullin neddylation inhibition, confirmation; shares compounds with Neddyl block; TR-FRET cullin neddylation biochemical assay; calls only at 25 µM; hit rate 13% among 1,800; AID 652217; in the data active = inhibition above about 40%;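 also: neddylation substrate is the cullin 1 ring ligase complex with SKP2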
# Hits are given with their value; - = inactive; ? = inconclusive; . = no result given; + = active, no number.
SMILES,SR-BI HDL uptake,SR-BI uptake up,UBC13 polyUb,Neddyl block,Neddyl inh conf
COc1ccc2nc3sc(C(=O)NCCN4CCc5ccccc5C4)cc3cc2c1,-,-,-,-,.
COc1ccc(-c2csc(NC(C)=O)n2)cc1OC,-,-,-,-,.
c1ccc2c(c1)CCN(c1ncnc3nc[nH]c13)C2,-,-,-,-,.
CCOc1ccc(-n2ccnc(SCC(=O)Nc3cccc(OC)c3)c2=O)cc1,-,-,-,-,.
CCN(C[C@H]1N[C@@](C)(C(=O)OC)[C@H]2C(=O)N(Cc3ccccc3)C(=O)[C@@H]12)C(=O)Nc1ccc(C)cc1,-,-,-,-,.
O=C1OC(C(Cl)(Cl)Cl)Nc2ccccc21 (stereo not given),.,.,.,38.5,-
Cc1ccc2ccccc2c1C(O)c1ncc(-c2ccccc2F)[nH]1 (stereo not given),.,.,.,-,.
c1coc(C2Nc3ccccc3C3OCCC23)c1 (stereo not given),-,-,-,40,-
COc1ccccc1NC(=O)COC(=O)CCC(=O)c1cccs1,-,-,-,-,.
CCCCn1c(N)c(N(CCOC)C(=O)CCCc2nc3ccccc3c(=O)[nH]2)c(=O)[nH]c1=O,-,-,-,-,.
O=C(NCCN1CCNC1=O)c1ccc2sc([C@@H]3O[C@H](CO)[C@H](O)[C@H](O)[C@H]3O)nc2c1,.,.,.,-,.
Cc1cc(Nc2ccc(Br)cc2)nc(-c2ccccc2O)n1,75,-,-,-,.
CSc1ccc(-c2nc3cnccn3c2Nc2ccc3c(c2)OCO3)cc1,-,-,-,.,.
CC(=O)Oc1ccc2nc(/C=C/c3ccccc3)oc(=O)c2c1,-,-,-,45,-
Cc1cc(N2CCOCC2)nc2ccc(NC(=S)NC(C)C)cc12,-,-,-,49.9,-
Cc1cc(N2CCN(C)CC2)nc2ccc(NC(=O)CCC(=O)NCCC3=CCCCC3)cc12,-,-,-,45.3,-
Cc1ccc(-c2[nH]c3ccccc3c2SCCNC(=O)c2cc3ccccc3oc2=O)cc1,-,-,-,-,.
CC1CCN(C(=O)CN2c3cccc4cccc(c34)S2(=O)=O)CC1,-,-,-,46,.
CNc1cncc(-c2ccccc2NC(C)=O)n1,.,.,.,41.6,-
COc1cc(C(=O)N(C(C)C)C2CCCCC2)cc(OC)c1OC,.,.,.,-,.
Cc1ccc(NC(=O)c2ccc(Cl)c(S(=O)(=O)N3CCCCCC3)c2)nc1,-,-,-,-,.
C#CCOCCOCCOCCNc1nc(N2CCN(C(=O)Cn3cc(CCCN=C(N)N)nn3)CC2)nc(N2CCN(C(=O)Cn3cc(CC(C)O)nn3)CC2)n1 (stereo not given),-,-,.,-,.
CCc1ccc(-c2cc(C(=O)Nc3c(C)n(C)n(-c4ccccc4)c3=O)c3ccccc3n2)s1,?,-,-,41,-
O=Nc1c(-c2c(O)[nH]c3cc(Br)ccc23)[nH]c2ccccc12,118.2,-,-,-,.
COC(=O)c1cccc([N+](=O)[O-])c1CN1CCCC(C(N)=O)C1 (stereo not given),-,-,-,42.0,-
SMILES,SR-BI HDL uptake,SR-BI uptake up,UBC13 polyUb,Neddyl block,Neddyl inh conf
Cc1nc(C(=O)Nc2ccc(Cl)cc2)sc1C1(C)CC(c2cccc([N+](=O)[O-])c2)=NO1 (stereo not given),77,-,-,-,.
COc1ccc(C2CC(c3ccccc3)Nc3nc(NC(=O)c4ccco4)nn32)cc1 (stereo not given),-,-,-,40.0,-
COCCCNC(=S)N(CCO)Cc1cc2cc3c(cc2[nH]c1=O)OCO3,-,-,-,40.1,-
O=C(Nc1cccnc1Cl)c1cc(-c2cccc(O)c2)on1,-,-,-,70,+
COc1cc2ncc(S(=O)(=O)c3ccccc3)c(N3CCCC(C)C3)c2cc1OC (stereo not given),-,-,?,-,.
CCc1c(-c2ccc(Br)cc2)ncn1Cc1cccc(-c2ccccc2)c1,.,.,.,-,.
COc1cccc(NC(=S)N/N=C2\CC(C)(C)Oc3ccc(O)cc32)c1,-,-,-,43.2,-
CC/C(=N\Nc1ccnc2cc(Cl)ccc12)c1ccc(O)cc1,-,-,-,41.1,-
Cc1ccc(-c2nc(NC(=O)c3cc(C(C)(C)C)nn3C)sc2C)cc1Cl,73,-,-,-,.
O=C(Nc1cccc(Cl)c1)Nc1nc(-c2ccc(Cl)cc2)cs1,79,-,-,-,.
C(=N\Nc1nc(N2CCCCC2)nc(N2CCCCC2)n1)/c1c[nH]c2ccccc12,-,-,-,-,.
CCCCC[n+]1ccn(-c2nc3ccccc3nc2[N-]S(=O)(=O)c2ccccc2)c1,-,-,-,-,.
CC12CCC(C(N)C1=O)C2(C)C (stereo not given),-,-,.,-,.
Cc1nc(-c2ccccc2)sc1C1(C)CC(c2cccc([N+](=O)[O-])c2)=NO1 (stereo not given),-,-,-,-,.
C[C@H](O)[C@@H]1C(=O)N2CCc3ccc(-c4ccccc4)cc3[C@@H]2C[C@@H]1N(C)C(=S)Nc1ccc(F)cc1,.,.,.,-,.
COc1ccc(NC(=O)C2(C)CCN2CCc2ccccc2)cc1OC (stereo not given),.,.,.,-,.
CCc1ccc(C(C)NC(=O)COC(=O)c2ccc(-n3cnnn3)cc2)cc1 (stereo not given),-,-,-,-,.
CC(C)NC(=O)C1C(c2ccccc2)=Nc2ccccc2N1C(=O)c1ccc(C(F)(F)F)cc1 (stereo not given),.,.,.,-,.
COc1cccc(CN2CCN(Cc3ccc(OC)c(OC)c3)CC2CCO)c1 (stereo not given),-,-,-,-,.
N#Cc1c(NCc2ccccc2)ccnc1Cl,-,-,-,-,.
COc1ccc(CCNC(=O)c2cccc(S(=O)(=O)N3CCCCCC3)c2)cc1,-,-,-,-,.
Cc1ccc(-n2nc3ccc(NC(=O)C(C)C)cc3n2)cc1,-,-,-,43,-
O=C(CN(c1ccc(Br)cc1)S(=O)(=O)c1ccc(Cl)c([N+](=O)[O-])c1)NCC1CCCO1 (stereo not given),-,-,.,-,.
COc1ccc(-c2c(C)nn3c(NC4CCCC4)cc(C)nc23)cc1OC,-,-,-,47.8,-
COc1ccccc1/C=C/c1nc(S(=O)(=O)c2ccccc2)c(NCCN(C)C)o1,-,-,-,42,.
SMILES,SR-BI HDL uptake,SR-BI uptake up,UBC13 polyUb,Neddyl block,Neddyl inh conf
CC(C)[N+]1=C2C=CC=CC=C2SC12C([N+](=O)[O-])=CC(=[N+]([O-])[O-])C=C2[N+](=O)[O-] (stereo not given),-,-,-,44,-
COc1ccc(CNC(=O)CSc2cccc3cccnc23)cc1,-,-,-,43,-
O=C(N/N=C/c1cn(Cc2ccccc2)c2ccccc12)c1cc(O)cc(O)c1,-,-,-,41.1,+
CN1CCN([C@H]2CS(=O)(=O)N[C@@H]2COCc2ccccc2)CC1,.,.,.,-,.
COc1ccc(CCNC(=O)CCCn2c(=O)c3cccn3c3cccnc32)c(OC)c1OC,-,-,-,-,.
CCN(CC)c1nc(C=Cc2ccc(N(C)C)cc2)c2nccnc2n1,.,.,.,-,.
CCNC(=S)N/N=C/c1cn(Cc2ccc(F)cc2)c2ccccc12,-,-,-,-,.
O=C(CNC(=O)c1ccco1)N/N=C/c1cc(Br)ccc1O,.,.,-,42.0,-
C=CCOc1c(CNc2cccc(C(=O)O)c2)cccc1OCC,-,-,-,47,-
O=C(Nc1ccc2nc(-c3ccccc3)oc2c1)c1ccco1,-,-,-,37.5,-
COc1cc(OC)cc(C(=O)NCC(=O)OCC(=O)/C=C2/N(C)c3ccccc3C2(C)C)c1,-,-,-,52,-
COC(=O)c1cc2ccccc2c(-c2c(OC)c(C(=O)OC)cc3ccccc23)c1OC,-,-,-,41.0,-
COc1cc(Br)cc(/C=N/NC(=O)Cc2ccccc2)c1O,.,.,-,65,-
